One compound from ChEMBL document CHEMBL4138193, “Novel indole and triazole based hybrid molecules exhibit potent anti-adipogenic and antidyslipidemic activity by activating Wnt3a/β-catenin pathway” (Eur J Med Chem, 2018) can be followed below.

Calls of active or inactive are those of the source. The calls are words filed in the database; no cut-off is given here.

Data set [1] concerns Syrian golden hamster. The data set is described as follows: Induction of reverse cholestrol transport in high fat diet-induced dyslipidemia Syrian Golden hamster model assessed as decrease in CETP mRNA expression in liver at 100 mg/kg, po administered for 1 week by qRT-PCR analysis. It counts as functional, organism-based. The conditions noted are these: Mesocricetus auratus. (In general: Quantitative PCR measures a nucleic acid by following its amplification.)

Data set [2] has as its system 3T3-L1. Description: Cytotoxicity against mouse 3T3L1 cells at 1 to 1000 uM after 24 hrs by MTT assay. Type of data set: cell-based. Particulars: 3t3-l1, 24 h. The method in brief: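 3T3-L1 cells seeded at 1×10^4 per well and grown 24 hr, then exposed to 1–1000 µM for 24 hr. Medium was replaced with MTT medium ([…]) for 3 hr and the formazan dissolved in DMSO. Absorbance read at 570 nm; three independent experiments, mean ± SD.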
Background: Formazan colour is commonly taken as a measure of viable cells.

In data set [3] the test system is Syrian golden hamster. Description: Effect on serum HDL level in high fat diet-induced dyslipidemia Syrian Golden hamster model at 100 mg/kg, po administered for 1 week followed by overnight fasting post last dose by clinical bio-analyzer analysis. Type of data set: ADME, organism-based, Mesocricetus auratus. The conditions noted are these: in vivo, 168 h. Summed up:
(§1)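 Male Syrian Golden hamsters (8-10 weeks, 100-120 g), 4 per group, given 45% kCal high fat diet for 4 days, then HFD plus oral dosing in 0.5% w/v NaCMC for one week. After an overnight fast, blood was taken from the retro-orbital plexus under anesthesia and serum was analysed on a clinical bio-analyzer. Mean ± SEM; one-way ANOVA with Bonferroni post-test.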

Data set [4] concerns Syrian golden hamster. Description: Anti-dyslipidemic activity in high fat diet-induced dyslipidemia Syrian Golden hamster model assessed as reduction in serum total cholesterol levels at 100 mg/kg, po administered for 1 week followed by overnight fasting post last dose by clinical bio-analyzer analysis. The conditions noted are these: Mesocricetus auratus. It counts as functional, organism-based. Summed up:
as §1

The species named for data set [5] is Mus musculus. The data set is described as follows: Activation of Wnt3a/beta-catenin in mouse 3T3L1 cells assessed as down-regulation of CDK4 expression at 20 uM after 16 to 24 hrs by Western blot analysis. It counts as cell-based. The method in brief:
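3T3-L1 cells given MDI differentiation media (0.5 mM IBMX, 5 µg/ml insulin, 250 nM dexamethasone) with or without 20 µM compound. Proteins isolated at 16 and 24 h and probed by Western blot for CDK2, CDK4, CDK6, cyclin D1 and D3. Densitometry normalized to actin, n=3, mean ± SD, Student t test.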

Data set [6] has as its system Syrian golden hamster. The data set is described as follows: Induction of reverse cholestrol transport in high fat diet-induced dyslipidemia Syrian Golden hamster model assessed as increase in LXR1alpha mRNA expression in liver at 100 mg/kg, po administered for 1 week by qRT-PCR analysis. Type of data set: functional, organism-based. The conditions noted are these: Mesocricetus auratus.

Data set [7] relates to Syrian golden hamster. The data set is described as follows: Anti-dyslipidemic activity in high fat diet-induced dyslipidemia Syrian Golden hamster model assessed as decrease in serum ALT levels at 100 mg/kg, po administered for 1 week followed by overnight fasting post last dose by clinical bio-analyzer analysis. Type of data set: functional, organism-based. The conditions noted are these: Mesocricetus auratus. The method in brief:
(§2)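 Male Syrian golden hamsters (8–10 wk, 100–120 g), 4 per group, given 45% kcal HFD for 4 days, then 100 mg/kg p.o. in 0.5% NaCMC daily for one week alongside HFD. Blood taken from retro-orbital plexus after overnight fast. TG, HDL, LDL, ALT, AST measured on a clinical bio-analyzer and NEFA by kit. Mean ± SEM, one-way ANOVA with Bonferroni.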

Data set [8] has as its system Syrian golden hamster. The data set is described as follows: Anti-dyslipidemic activity in high fat diet-induced dyslipidemia Syrian Golden hamster model assessed as reduction in serum NEFA levels at 100 mg/kg, po administered for 1 week followed by overnight fasting post last dose. Particulars: Mesocricetus auratus. It counts as functional, organism-based. The method in brief: as §2

The species entered for a further data set is Homo sapiens. The data set is described as follows: Anti-adipogenic activity in human differentiated MSC assessed as reduction in lipid accumulation at 5 to 20 uM after 20 mins by Oil Red O absorbance method. It counts as functional. The method in brief: (§3)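 C3H10T1/2 or human MSC differentiated with IBMX/insulin/dexamethasone media containing 5, 10 or 20 µM compound. Cells stained with Oil red O (0.36% in 60% isopropanol, 20 min), dye extracted with isopropanol, absorbance read at 492 nm. n=3, mean ± SD, Student t test against MDI group.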

The species entered for data set [9] is Mus musculus. Description: Activation of Wnt3a/beta-catenin in mouse 3T3L1 cells assessed as down-regulation of cyclinE expression at 20 uM after 16 to 24 hrs by Western blot analysis. It counts as cell-based.
Data set [10] relates to Syrian golden hamster. The data set is described as follows: Induction of reverse cholestrol transport in high fat diet-induced dyslipidemia Syrian Golden hamster model assessed as reduction in eWAT to body weight ratio at 100 mg/kg, po administered for 1 week. It counts as functional, organism-based. The conditions noted are these: Mesocricetus auratus. Summed up: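 Male Syrian Golden hamsters on 45% kCal HFD, dosed 100 mg/kg p.o. in 0.5% NaCMC for one week, 4 per group. Food intake and body weight recorded daily. At the end, animals were saline-perfused and liver and eWAT were excised and weighed. Paraffin sections stained with H&E and imaged at 20x.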

Data set [11] relates to C3H 10T1/2. The data set is described as follows: Anti-adipogenic activity in mouse differentiated C3H10T1/2 cells assessed as reduction in lipid accumulation at 5 to 20 uM after 20 mins by Oil Red O absorbance method. It counts as functional, cell-based. The method in brief: as §3
Data set [12] is filed under the species Mus musculus. The data set is described as follows: Activation of Wnt3a/beta-catenin in mouse 3T3L1 cells assessed as increase in CREB mRNA expression at 20 uM by qRT-PCR analysis. It counts as cell-based. The method in brief:
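3T3-L1 cells differentiated with IBMX/dexamethasone/insulin media with or without 20 µM compound over the differentiation period. RNA extracted with TRIZOL, 500 ng reverse-transcribed to cDNA, then quantitative real-time PCR. Three independent experiments run in triplicate, mean ± SD, one-way ANOVA with Bonferroni posttest.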

Data set [13] deals with 3T3-L1. Description: Upregulation of wnt3a mRNA expression in mouse 3T3L1 cells at 20 uM by qRT-PCR analysis. It counts as functional, cell-based. The method in brief:
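3T3-L1 cells induced with MDI differentiation medium with or without 20 µM. RNA isolated with TRIzol and 500 ng reverse-transcribed to cDNA for real-time PCR. n=3 with triplicates, mean ± SD; one-way ANOVA with Bonferroni post-test.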

The subject of data set [14] is Syrian golden hamster. Description: Induction of reverse cholestrol transport in high fat diet-induced dyslipidemia Syrian Golden hamster model assessed as reduction in hepatic lipid vacuoles hypertrophy at 100 mg/kg, po administered for 1 week by H and E staining based assay. It counts as functional, organism-based. Particulars: Mesocricetus auratus.
The species named for data set [15] is Mus musculus. Description: Activation of Wnt3a/beta-catenin in mouse 3T3L1 cells assessed as down-regulation of cyclinD3 expression at 20 uM after 16 to 24 hrs in presence of FH353 by Western blot analysis. It counts as cell-based. The method in brief:
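Confluent 3T3-L1 cells given differentiation media (IBMX/insulin/dexamethasone) with 20 µM compound, with or without the β-catenin/TCF inhibitor FH353 (10 µM). Proteins isolated at 16 and 24 h and Western blotted after SDS-PAGE and nitrocellulose transfer. Blocking in 5% milk/TBS-T, primary antibody overnight at 4 °C, chemiluminescent detection, β-actin control, three independent experiments.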
On the technique in general: Immunoblotting shows a protein as a band on a membrane.

The test system of data set [16] is C3H 10T1/2. The data set is described as follows: Anti-adipogenic activity in mouse differentiated C3H10T1/2 cells assessed as reduction in lipid accumulation at 5 to 20 uM after 20 mins by Oil Red O staining based microscopic method. It counts as functional, cell-based. Summed up:
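C3H10T1/2 or hMSC adipocytes differentiated alongside 5, 10 or 20 µM compound in differentiation media, stained with Oil red O. Images taken by bright-field microscopy at 10x and 20x, representative of three independent experiments.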

Data set [17] has as its system C3H 10T1/2. The data set is described as follows: Anti-adipogenic activity in mouse C3H10T1/2 cells assessed as reduction in lipid accumulation at early differentiation stage at 20 uM measured up to 3 days by Oil Red O staining based leica microscopy. It counts as functional, cell-based. Summed up: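 3T3-L1 or C3H10T1/2 cells given 20 µM compound in differentiation media for varied time periods, then stained with Oil red O. Imaged by microscopy at 10x, representative of three independent experiments.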

`Cc1ccc(S(=O)(=O)N(Cc2cn(Cc3cccc(F)c3F)nn2)Cc2cn(S(=O)(=O)c3ccc(C)cc3)c3ccccc23)cc1`: the outcome in the data set on Syrian golden hamster [1], in the data set on Syrian golden hamster [4], in the data set filed under Mus musculus [5], in the data set on Syrian golden hamster [6], with Syrian golden hamster [7] and in the data set with Syrian golden hamster [8] was Active. Also, the outcome in the data set listed under Homo sapiens, in the data set listed under Mus musculus [9], in the data set on Syrian golden hamster [10], in the data set with C3H 10T1/2 [11], in the data set listed under Mus musculus [12] and with 3T3-L1 [13] was Active. The outcome with Syrian golden hamster [14], with C3H 10T1/2 [16] and in the data set on C3H 10T1/2 [17] was Active. The Activity result with 3T3-L1 [2] and in the data set with Syrian golden hamster [3] was “Non-Toxic” throughout. Further, in the data set filed under Mus musculus [15], the outcome was inactive.
